In ChEMBL document CHEMBL4373711, “Development of 3,5-Dinitrophenyl-Containing 1,2,4-Triazoles and Their Trifluoromethyl Analogues as Highly Efficient Antitubercular Agents Inhibiting Decaprenylphosphoryl-β-d-ribofuranose 2'-Oxidase” (J Med Chem, 2019):
≈ marks a conversion by molar mass, not a printed value. Calls of active or inactive are those of the source. The rule behind the calls is not given here.

How the values were obtained:
[1] = test system: Mycobacterium tuberculosis; assay: Antimycobacterial activity against XDR Mycobacterium tuberculosis Praha 131 after 14 days; format: functional; details: Praha 131, 336 h
How it was run: (§1)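 M. tuberculosis strains (H37Rv and clinical MDR/XDR isolates) tested by microdilution in Šula's semisynthetic medium. Compounds were dissolved in DMSO and tested at 32 to 0.03 µM in twofold steps. Inoculum was a 1.0 McFarland suspension diluted 10-3. Plates were incubated at 37 °C and read at 14 and 21 days.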

[2] = test system: Mycobacterium tuberculosis; assay: Antimycobacterial activity against Mycobacterium tuberculosis H37Rv CNCTC My 331/88 after 21 days; format: functional; details: H37Rv CNCTC My 331/88, 504 h; how it was run: as §1
Klebsiella pneumoniae = assay: Antibacterial activity against Klebsiella pneumoniae at highest concentration measured after 24 to 48 hrs by alamar blue dye based broth microdilution assay; format: functional, organism-based
Mycobacterium avium [3] = assay: Antimycobacterial activity against Mycobacterium avium CNCTC My 330/88 after 21 days; format: functional; details: CNCTC My 330/88, 504 h
How it was run: (§2)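 M. avium was tested by microdilution in Šula's semisynthetic medium, with compounds dissolved in DMSO and serially diluted from 1000 down to 1. Inoculum was a 1.0 McFarland suspension diluted 10-5. Plates were incubated at 37 °C and read at 14 and 21 days. […] Isoniazid and rifampicin served as standards.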

[4] = Genotoxicity in Salmonella typhimurium TA98 at 30 uM in presence of rat liver S9 fraction by Ames test; format: toxicity, subcellular; details: salmonella enterica subsp. enterica serovar typhimurium, s9, 30 µM
How it was run: (§3)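 Microplate fluctuation Ames reverse-mutation test following kit instructions; TA98 detects frameshift and TA100 base-exchange mutations. Compound at 30 µM final with Aroclor-1254-induced rat liver S9 plus cofactors.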

[5] = test system: Mycobacterium tuberculosis; assay: Antimycobacterial activity against XDR Mycobacterium tuberculosis Praha 131 after 21 days; format: functional; details: Praha 131, 504 h; how it was run: as §1
Mycobacterium kansasii [6] = assay: Antimycobacterial activity against Mycobacterium kansasii 6509/96 after 7 days; format: functional; details: 6509/96, 168 h
How it was run: (§4)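 Microdilution in Šula's semisynthetic medium; compounds in DMSO at 32–0.03 µM. Inoculum from 1.0 McFarland suspension diluted 10-4. […] Isoniazid and rifampicin as reference drugs.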

Mycobacterium kansasii [7] = assay: Antimycobacterial activity against Mycobacterium kansasii CNCTC My 235/80 after 14 days; format: functional; details: CNCTC My 235/80, 336 h; how it was run: as §4
HepG2 = assay: Cytotoxicity against human HepG2 cells assessed as reduction in cell viability after 48 hrs by CellTiter 96 aqueous one solution assay; format: cell-based; details: HepG2, 48 h
Mycobacterium kansasii [8] = assay: Antimycobacterial activity against Mycobacterium kansasii 6509/96 after 21 days; format: functional; details: 6509/96, 504 h; how it was run: as §4
[9] = Genotoxicity in Salmonella typhimurium TA100 at 30 uM in presence of rat liver S9 fraction by Ames test; format: toxicity, subcellular; details: salmonella enterica subsp. enterica serovar typhimurium, s9, 30 µM; how it was run: as §3
A-431 = assay: Cytotoxicity against human A431 cells assessed as reduction in cell viability after 48 hrs by CellTiter 96 aqueous one solution assay; format: cell-based; details: A-431, 48 h
Aspergillus fumigatus = assay: Antifungal activity against Aspergillus fumigatus ATCC 204305 at highest concentration measured after 24 to 48 hrs by alamar blue dye based broth microdilution assay; format: functional, organism-based
Mycobacterium kansasii [10] = assay: Antimycobacterial activity against Mycobacterium kansasii 6509/96 after 14 days; format: functional; details: 6509/96, 336 h; how it was run: as §4
[11] = test system: Staphylococcus epidermidis; assay: Antibacterial activity against Staphylococcus epidermidis at highest concentration measured after 24 to 48 hrs by alamar blue dye based broth microdilution assay; format: functional, organism-based
[12] = Cytotoxicity against human A431 cells assessed as cell viability at 30 uM after 48 hrs by CellTiter 96 aqueous one solution assay relative to control; format: cell-based, A-431; details: read-out: Activity
How it was run: (§5)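 HepG2 (DMEM, 10% FBS, 1 mM pyruvate) or A431 (DMEM, 10% FBS) seeded 10,000 cells/well, 24 h at 37 °C, 5% CO2, then 30 µM compound for 48 h. MTS reagent 60 min, absorbance 490 nm, background subtracted; 0.1% DMSO vehicle = 100%, 10% SDS = 0% viability.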

Staphylococcus aureus [13] = assay: Antibacterial activity against Staphylococcus aureus subsp. aureus ATCC 29213 CCM 4223 at highest concentration measured after 24 to 48 hrs by alamar blue dye based broth microdilution assay; format: functional, organism-based
Serratia marcescens = assay: Antibacterial activity against Serratia marcescens at highest concentration measured after 24 to 48 hrs by alamar blue dye based broth microdilution assay; format: functional, organism-based
[14] = test system: Trichophyton interdigitale; assay: Antifungal activity against Trichophyton interdigitale ATCC 9533 CCM 8377 at highest concentration measured after 72 to 120 hrs by alamar blue dye based broth microdilution assay; format: functional
Candida parapsilosis = assay: Antifungal activity against Candida parapsilosis ATCC 22019 CCM 8260 at highest concentration measured after 24 to 48 hrs by alamar blue dye based broth microdilution assay; format: functional, organism-based
Mycobacterium kansasii [15] = assay: Antimycobacterial activity against Mycobacterium kansasii CNCTC My 235/80 after 7 days; format: functional; details: CNCTC My 235/80, 168 h; how it was run: as §4
Aspergillus flavus = assay: Antifungal activity against Aspergillus flavus CCM 8363 at highest concentration measured after 24 to 48 hrs by alamar blue dye based broth microdilution assay; format: functional, organism-based
Mycobacterium kansasii [16] = assay: Antimycobacterial activity against Mycobacterium kansasii CNCTC My 235/80 after 21 days; format: functional; details: CNCTC My 235/80, 504 h; how it was run: as §4
Lichtheimia corymbifera = assay: Antifungal activity against Lichtheimia corymbifera CCM 8077 at highest concentration measured after 24 to 48 hrs by alamar blue dye based broth microdilution assay; format: functional, organism-based
Mycobacterium avium [17] = assay: Antimycobacterial activity against Mycobacterium avium CNCTC My 330/88 after 14 days; format: functional; details: CNCTC My 330/88, 336 h; how it was run: as §2
Candida albicans = assay: Antifungal activity against Candida albicans ATCC 24433 CCM 8320 at highest concentration measured after 24 to 48 hrs by alamar blue dye based broth microdilution assay; format: functional, organism-based
[18] = test system: Mycobacterium tuberculosis; assay: Antimycobacterial activity against Mycobacterium tuberculosis H37Rv CNCTC My 331/88 after 14 days; format: functional; details: H37Rv CNCTC My 331/88, 336 h; how it was run: as §1
Enterococcus faecalis = assay: Antibacterial activity against Enterococcus faecalis ATCC 29212 CCM 4224 at highest concentration measured after 24 to 48 hrs by alamar blue dye based broth microdilution assay; format: functional, organism-based
Staphylococcus aureus [19] = assay: Antibacterial activity against methicillin-resistant Staphylococcus aureus subsp. aureus ATCC 43300 CCM 4750 at highest concentration measured after 24 to 48 hrs by alamar blue dye based broth microdilution assay; format: functional, organism-based
Candida tropicalis = assay: Antifungal activity against Candida tropicalis ATCC 750 CCM 8264 at highest concentration measured after 24 to 48 hrs by alamar blue dye based broth microdilution assay; format: functional, organism-based
Pichia kudriavzevii = assay: Antifungal activity against Candida krusei ATCC 6258 CCM8271 at highest concentration measured after 24 to 48 hrs by alamar blue dye based broth microdilution assay; format: functional, organism-based
[20] = Cytotoxicity against human HepG2 cells assessed as cell viability at 30 uM after 48 hrs by CellTiter 96 aqueous one solution assay relative to control; format: cell-based; details: read-out: Activity; how it was run: as §5
Pseudomonas aeruginosa = assay: Antibacterial activity against Pseudomonas aeruginosa ATCC 27853 CCM 3955 at highest concentration measured after 24 to 48 hrs by alamar blue dye based broth microdilution assay; format: functional, organism-based
Escherichia coli = assay: Antibacterial activity against Escherichia coli ATCC 25922 CCM 3954 at highest concentration measured after 24 to 48 hrs by alamar blue dye based broth microdilution assay; format: functional, organism-based

Compound | MIC99 [1] [µM] | MIC99 [2] [µM] | Activity (Klebsiella pneumoniae) | MIC99 (Mycobacterium avium [3]) [µM] | Activity [4] | MIC99 [5] [µM] | MIC99 (Mycobacterium kansasii [6]) [µM] | MIC99 (Mycobacterium kansasii [7]) [µM] | IC50 (HepG2) [µM] | MIC99 (Mycobacterium kansasii [8]) [µM] | Activity [9] | IC50 (A-431) [µM] | Activity (Aspergillus fumigatus) | MIC99 (Mycobacterium kansasii [10]) [µM] | Activity [11] | viability at 48 h, 30 µM [12] [%] | Activity (Staphylococcus aureus [13]) | Activity (Serratia marcescens) | Activity [14] | Activity (Candida parapsilosis) | other results
O=[N+]([O-])c1cc(-c2nnc(SCc3ccc(Cl)c(Cl)c3)n2Cc2ccccc2)cc([N+](=O)[O-])c1 | 0.125 (≈ 0.0645 µg/mL) | 0.25 (≈ 0.129 µg/mL) | inactive | 62 (≈ 32 µg/mL) | Toxic | 0.25 (≈ 0.129 µg/mL) | 0.06 (≈ 0.031 µg/mL) | 0.25 (≈ 0.129 µg/mL) | > 30 | 0.125 (≈ 0.0645 µg/mL) | Non-Toxic | > 30 | inactive | 0.125 (≈ 0.0645 µg/mL) | inactive | 97 | inactive | inactive | inactive | inactive | MIC99 (Mycobacterium kansasii [15]): 0.25 µM (≈ 0.129 µg/mL); Activity (Aspergillus flavus): inactive; MIC99 (Mycobacterium kansasii [16]): 0.25 µM (≈ 0.129 µg/mL); Activity (Lichtheimia corymbifera): inactive; MIC99 (Mycobacterium avium [17]): 62 µM (≈ 32 µg/mL); Activity (Candida albicans): inactive; MIC99 [18]: 0.25 µM (≈ 0.129 µg/mL); Activity (Enterococcus faecalis): inactive; Activity (Staphylococcus aureus [19]): inactive; Activity (Candida tropicalis): inactive; Activity (Pichia kudriavzevii): inactive; viability at 48 h, 30 µM [20]: 103%; Activity (Pseudomonas aeruginosa): inactive; Activity (Escherichia coli): inactive
Nc1ccc2cc3ccccc3cc2c1 [2-AMINOANTHRACENE] | – | – | – | – | Toxic | – | – | – | – | – | Toxic | – | – | – | – | – | – | – | – | – | –
O=[N+]([O-])c1cc(-c2nnc(SCc3ccc(Cl)cc3)n2Cc2ccccc2)cc([N+](=O)[O-])c1 | 0.125 (≈ 0.0602 µg/mL) | 0.25 (≈ 0.12 µg/mL) | inactive | 62 (≈ 29.9 µg/mL) | Toxic | 0.25 (≈ 0.12 µg/mL) | 0.06 (≈ 0.0289 µg/mL) | 0.25 (≈ 0.12 µg/mL) | > 30 | 0.125 (≈ 0.0602 µg/mL) | Non-Toxic | > 30 | inactive | 0.125 (≈ 0.0602 µg/mL) | inactive | 95 | inactive | inactive | inactive | inactive | MIC99 (Mycobacterium kansasii [15]): 0.125 µM (≈ 0.0602 µg/mL); Activity (Aspergillus flavus): inactive; MIC99 (Mycobacterium kansasii [16]): 0.5 µM (≈ 0.241 µg/mL); Activity (Lichtheimia corymbifera): inactive; MIC99 (Mycobacterium avium [17]): 62 µM (≈ 29.9 µg/mL); Activity (Candida albicans): inactive; MIC99 [18]: 0.125 µM (≈ 0.0602 µg/mL); Activity (Enterococcus faecalis): inactive; Activity (Staphylococcus aureus [19]): inactive; Activity (Candida tropicalis): inactive; Activity (Pichia kudriavzevii): inactive; viability at 48 h, 30 µM [20]: 105%; Activity (Pseudomonas aeruginosa): inactive; Activity (Escherichia coli): inactive
